Source: PubChem BioAssay (Sanford-Burnham Center for Chemical Genomics)
Only a sample is shown.
Apaf1 activ – activators of human Apaf-1 apoptosome; O14727; Apaf-1 apoptosome caspase-3 activation, DEVD-Rh110 fluorescence; hits give low values; activity change, negative = activation, % at 20 µM; hit rate 0.31% among 330,000;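 active means activity change at or below -40% at 20 µM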
Target sequence (O14727 whole entry, looked up): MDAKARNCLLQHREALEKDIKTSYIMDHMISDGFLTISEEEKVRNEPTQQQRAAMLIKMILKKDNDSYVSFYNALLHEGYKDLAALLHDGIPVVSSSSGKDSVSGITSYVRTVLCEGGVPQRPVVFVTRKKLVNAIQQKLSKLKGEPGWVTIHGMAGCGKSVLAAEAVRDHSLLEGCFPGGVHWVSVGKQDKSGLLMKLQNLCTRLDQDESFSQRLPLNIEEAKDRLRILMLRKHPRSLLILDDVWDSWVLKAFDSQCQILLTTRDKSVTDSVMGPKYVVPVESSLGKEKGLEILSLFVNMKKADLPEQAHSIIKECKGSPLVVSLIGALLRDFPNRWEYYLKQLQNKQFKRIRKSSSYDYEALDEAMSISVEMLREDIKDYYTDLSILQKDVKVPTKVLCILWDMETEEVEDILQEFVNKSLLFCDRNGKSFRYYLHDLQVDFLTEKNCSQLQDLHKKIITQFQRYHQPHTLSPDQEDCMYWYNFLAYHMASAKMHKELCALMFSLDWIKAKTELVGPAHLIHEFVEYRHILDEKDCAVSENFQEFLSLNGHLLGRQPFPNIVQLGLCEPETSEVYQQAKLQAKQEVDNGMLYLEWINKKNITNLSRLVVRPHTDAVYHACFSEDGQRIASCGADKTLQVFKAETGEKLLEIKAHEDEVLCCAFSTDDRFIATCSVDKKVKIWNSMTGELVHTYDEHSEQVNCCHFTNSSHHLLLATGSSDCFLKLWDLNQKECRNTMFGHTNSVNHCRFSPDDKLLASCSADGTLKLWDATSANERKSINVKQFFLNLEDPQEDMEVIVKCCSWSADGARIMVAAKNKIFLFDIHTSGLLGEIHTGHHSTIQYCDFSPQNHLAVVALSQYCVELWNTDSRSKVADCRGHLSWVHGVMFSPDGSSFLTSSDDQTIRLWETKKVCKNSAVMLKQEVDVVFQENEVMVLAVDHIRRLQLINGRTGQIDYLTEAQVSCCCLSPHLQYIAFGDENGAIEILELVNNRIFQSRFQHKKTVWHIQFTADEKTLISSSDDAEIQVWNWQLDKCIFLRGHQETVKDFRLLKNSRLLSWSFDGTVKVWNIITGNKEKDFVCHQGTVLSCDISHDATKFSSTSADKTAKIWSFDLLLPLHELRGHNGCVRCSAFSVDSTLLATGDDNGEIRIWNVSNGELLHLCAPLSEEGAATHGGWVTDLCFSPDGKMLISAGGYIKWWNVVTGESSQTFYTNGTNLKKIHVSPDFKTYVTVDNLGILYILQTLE
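system = biochemical Apaf-1 apoptosome reconstitution | buffer or medium = 20 mM HEPES pH 7.5 with CHAPS, BSA | also added = dATP and cytochrome c as apoptosome triggers, (Z-DEVD)2-Rh110 substrate | incubation = 30 min compound preincubation and 50 min reaction, both room temperature | measured by = fluorescence, 540 nm emission, 480 nm excitation | read-out basis = Caspase-3 cleavage activity downstream of Apaf-1 activation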
Rh110 act interf – Rh110 signal interference in Apaf-1 activator counter-screen; fluorescence interference (activity change), % at 20 µM, hits read low; shares compounds with Apaf1 activ; 980 tested, under 10 active; Rh110 fluorescence interference, quenched caspase reaction, Ex480/Em540;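 active means mean activity change at or below -40% when tested at 20 µM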
Apaf-1 act conf – Apaf-1 (human) activation, single-dose confirmed; shares compounds with Apaf1 activ; reconstituted apoptosome caspase-3 activity, DEVD-Rh110 fluorescence; hits give low values; activity change, negative = activation, % at 20 µM; hit rate 5% among 980;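 active means mean activity change at or below -40%, meaning activation of 40% or more, at 20 µM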
Fluor interf act – shows fluorescence interference in the Apaf-1 activator assay format; 55 tested, under 10 active; AID 588592; fluorescence interference counterscreen; shares compounds with Apaf1 activ; EC50, µM; call rule not given here
* = called active by the depositor; . = no result given.

SMILES	Apaf1 activ	Rh110 act interf	Apaf-1 act conf	others
O=c1[nH]c(C2CCCN(S(=O)(=O)c3ccccc3F)C2)nc2c1nnn2Cc1ccccc1Cl (centres undefined)	41	.	.
Nc1ccc2ncccc2c1	86	.	.
CC(=O)N(Cc1ccc(F)cc1)C1=C(NCCc2ccccc2)C(=O)c2ccccc2C1=O	78	.	.
CN1CCc2nc(SCC(=O)Nc3cccc(F)c3)c(C#N)c(-c3cccs3)c2C1	67	.	.
COc1ccc(-c2coc3c(CN4CCCCC4)c(O)c(CN4CCCCC4)c(O)c3c2=O)cc1	42	.	.
CN1C(=O)c2cccc3c(S(=O)(=O)NCc4ccco4)ccc1c23	55	.	.
O=C(C(Cc1ccccc1)N1C(=O)c2ccccc2C1=O)N1c2ccccc2CCc2ccccc21 (centres undefined)	40	.	.
C#CCOCCOCCOCCNc1nc(N2CCN(C(=O)CCCCCCCCCCNC(=O)[C@H](CCCCN)n3cc(C)nn3)CC2)nc(N2CCN(C(=O)CCCCCCCCCCNC(=O)[C@H](CCCN=C(N)N)n3cc(C[C@@H](C)CC)nn3)CC2)n1	75	.	.
CCOc1ccccc1NC(=O)c1ccc(Cl)c(NC(=O)CC(c2ccccc2)c2ccccc2)c1	-55*	6	14
CCOC(=O)C1CCCN(C(=O)c2cc(S(=O)(=O)N3CCCCCC3)ccc2OC)C1 (centres undefined)	49	.	.
Cn1c2ccccc2c(=O)n2c(=O)c3ccccc3cc12	98	.	.
CCn1cc(C(=O)OCC(=O)OC2CC(C)CCC2C(C)C)c(=O)c2ccc(C)nc21 (centres undefined)	48	.	.
O=C(c1ccc([N+](=O)[O-])o1)N(Cc1nnc(-c2ccccc2Cl)o1)C1CC1	51	.	.
CCCCNc1c(-c2ccc(OC)c(Sc3ccc(OC)cc3)c2)nc2cnccn12	43	.	.
CC1=NN(c2ccccc2)C(=O)/C1=C/c1ccc[nH]1	-138*	3	12
O=C(O)CCN1C(=O)/C(=C2\C(=O)N(Cc3ccccc3Cl)c3ccccc32)SC1=S	-121*	-1	-31
O=c1[nH]c(Nc2ccccc2)cc2ccccc12	96	.	.
CCOc1ccc2nc3cc(NCc4ccc(OC)cc4)ccc3c(N)c2c1	96	.	.
CCN(Cc1ccncc1)C(=O)c1ccc(Br)o1	-613*	-1	8
CC(C)CC(=O)N[C@H](C(=O)N[C@H](C(=O)N[C@@H](CC(C)C)[C@@H](O)CC(=O)N[C@@H](C)C(=O)N[C@@H](CC(C)C)[C@@H](O)CC(=O)O)C(C)C)C(C)C	-239*	-234*	11
CN(C)CCCN(C(=O)CCc1ccccc1)c1nc2ccc(Cl)cc2s1	44	.	.
CCCCCCC(=O)Nc1nc(C)c(-c2csc(Nc3cc(OC)ccc3OC)n2)s1	49	.	.
CCN(CC)CCOc1ccc(/C(=C(/Cl)c2ccccc2)c2ccccc2)cc1	66	.	.
COC(=O)CCC(=O)OC1(C)C(=O)C2=CN(CCCCO)C(c3ccc(OC)cc3)=CC2=C(Br)C1=O (centres undefined)	80	.	.
Cc1ccc(NC(=O)C2CCCN2C(=O)NC2CCCCC2)cc1C (centres undefined)	-120*	13	9
SMILES	Apaf1 activ	Rh110 act interf	Apaf-1 act conf	others
COc1ccc(OC)c(-c2nn(-c3ccccc3)cc2C(=O)NCC(c2ccco2)N2CCCC2)c1 (centres undefined)	-117*	11	14
C=CCC[C@@H](Cc1ccc(F)cc1)C(=O)OC[C@@H]1CCCN1C(=O)[C@@H](CC=C)CC(=O)N(CCO)Cc1ccccc1	48	.	.
CCN(CC(=O)Nc1ccc2c(c1)OCCO2)C(=O)/C=C/c1ccc(OC)cc1OC	64	.	.
C#CCOCCOCCOCCNc1nc(N2CCN(C(=O)[C@H]([C@@H](C)CC)n3cc([C@@H](N)Cc4ccc(O)cc4)nn3)CC2)nc(N2CCN(C(=O)[C@H](Cc3cc4ccccc4[nH]3)n3cc([C@@H](N)C(C)CC)nn3)CC2)n1 (some centres undefined)	49	.	.
CC1(C(=O)NC2CCCC2)CCC(=O)N1Cc1ccccc1Cl (centres undefined)	-106*	-8	9
CCc1ccc2cccc3c2c1N=CN3C	87	.	.
C/C(=N/NC(=O)Cc1cc(=O)[nH][nH]1)c1ccc([N+](=O)[O-])cc1	55	.	.
COc1ccc(-c2sc3cc4c(cc3c2C#CC2(N)CCCCC2)OCO4)cc1	72	.	.
O=C(CSc1nc(=O)n2ccccc2n1)NCc1ccccc1Cl	48	.	.
CC(C)c1ccc(NC(=O)C2CC(=O)N(C3CCCC3)C2)cc1 (centres undefined)	-96*	4	4
COc1ccc(C2c3sc(=O)[nH]c3SC3C(=O)N(c4ccccc4)C(=O)C32)cc1 (centres undefined)	-178*	4	10
COc1ccc(Cn2c(N)c(C#N)c3nc4ccccc4nc32)cc1OC	86	.	.
O=C1C=C(O)c2cccc(O)c2C1=O	44	.	.
